Hits are enriched below; roughly 1.9% of the tested compounds scored in any of these assays.
HEK293 NFkB inh – inhibitors of PMA/ionomycin-induced NF-kB reporter, primary screen, antigen receptor NF-kB inhibitor project, cell-based, HEK-293 luciferase reporter, luminescence; HEK-293 NF-kB luciferase reporter; inhibition, % at 3 µM; 0.21% of 62,000 active; AID 465, 2006;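 active = inhibition above the mean of all tested compounds plus 3 SD, cut at about 40% in these data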
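System – HEK-293 cells with stable firefly luciferase reporter driven by four HIV NF-kB elements · Doses – one dose, 3 µM · Schedule – 1 h compound pre-incubation, 16 h PMA/ionomycin at 37 °C · Technique – luminescence from luciferase substrate reagent · Measure – percent inhibition normalized per plate to DMSO and reference-inhibitor controls · Replicates – tested once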
SK-BR-3 tox 24h – SK-BR-3 proliferation inhibitors, primary screen, cell-based, human, 24 h; SK-BR-3 viability, CellTiter-Glo ATP luminescence; active compounds read low; viability, % at 10 µM; 0.47% of 41,000 active;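 active = viability at or below the median of all test compounds minus 3 SD, in both replicates if run twice, cut at about 45% in these data; inconclusive = duplicate replicates that disagree with each other; inactive = viability above that cutoff in every replicate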
S1P1 ag-PAM – S1P1 agonists and agonism potentiators, primary screen, cell-based, primary and confirmation screens, CRE-bla reporter; 0.57% of 56,000 active; S1P1 CRE-bla cells, forskolin, beta-lactamase FRET, potentiator mode; S1P1 agonist co-added at EC20, 2 nM; 100% = saturating reference agonist, 0% = basal; activation, % at 9.5 µM; Sphingosine 1-phosphate receptor 1 (Homo sapiens), P21453;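 active = activation above a cutoff set at the mean activation of all tested compounds plus 3 SD, cut at about 54% in these data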;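 also: forskolin at 4 µM as EC80 and the EC20 agonist is SEW2871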
Target sequence (P21453 whole entry, looked up): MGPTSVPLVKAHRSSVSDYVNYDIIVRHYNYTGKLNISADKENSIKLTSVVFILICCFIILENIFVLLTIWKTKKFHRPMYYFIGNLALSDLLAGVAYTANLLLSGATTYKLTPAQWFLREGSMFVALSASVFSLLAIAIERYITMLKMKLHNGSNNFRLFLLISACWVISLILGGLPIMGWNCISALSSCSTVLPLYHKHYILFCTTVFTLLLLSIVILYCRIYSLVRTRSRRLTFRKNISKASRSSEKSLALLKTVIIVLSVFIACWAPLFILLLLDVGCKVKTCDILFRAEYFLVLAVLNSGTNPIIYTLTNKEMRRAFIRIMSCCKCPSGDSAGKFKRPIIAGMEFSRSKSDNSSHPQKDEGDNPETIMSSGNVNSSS
Jurkat viability – cytotoxicity toward Jurkat T cells, primary screen, cytotoxicity control, cell-based, Jurkat E6.1, 60K MLSMR library | Jurkat E6.1 viability, ATP luminescence, 48 h | inhibition, % at 4 µM | 1.2% of 56,000 active | AID 463, 2006;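 active = inhibition above the mean inhibition of all tested compounds plus 3 SD, cut at about 28% in these data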
Numbers stand for hits; – = inactive; ? = inconclusive; · = not tested or not shown.

SMILES	HEK293 NFkB inh	SK-BR-3 tox 24h	S1P1 ag-PAM	Jurkat viability
Clc1ccc(-n2ncc3c(N4CCCCCC4)ncnc32)cc1	48	·	–	–
O=C(Nc1ccc(N2CCOCC2)cc1)Nc1ccc2nc(-c3ccco3)c(-c3ccco3)nc2c1	–	–	·	83
O=C(c1coc(=O)c2ccccc12)N1CCN(Cc2ccccc2)CC1	–	–	–	–
O=C(NCc1ccccc1)NC1(C(=O)N2CCOCC2)CCCCC1	–	·	–	–
Cc1cccc(NC(=O)c2cc(-c3ccco3)nc3ccccc23)n1	–	·	–	–
COc1cc(C2Nc3ccc4ncccc4c3C3=C2C(=O)CCC3)cc(OC)c1O (stereo not drawn)	–	–	–	71
CC(C)Cn1c(=O)c(C(=O)Nc2ccccc2S(N)(=O)=O)c(O)c2ccccc21	–	·	120	–
CC(C(=O)Oc1ccc2c(c1)OCO2)N1C(=O)c2ccccc2C1=O (stereo not drawn)	–	35.5	·	·
O=C1N/C(=C\c2ccccc2)c2ccccc21	–	–	–	81.2
CC(=O)NCCCc1c[nH]c2ccc(Cl)cc12	–	–	–	–
COc1cc2c(=O)n(Cc3ccco3)c(=O)n(CC(=O)c3ccc(Br)cc3)c2cc1OC	–	–	–	–
COC(=O)c1[nH]c2c(c1C)C(=O)CC(c1cc(OC)ccc1OC)C2 (stereo not drawn)	–	·	–	82.5
Brc1ccc(C2=Nn3c(nnc3-c3n[nH]c4c3CCC4)SC2)cc1	–	–	–	79
Clc1ccc(Cn2ncc3c(N4CCCCC4)ncnc32)cc1	–	–	–	–
CCOC(=O)c1ccc(Oc2cc(C)nc(SC)n2)cc1	–	·	–	75.1
Cc1ccc(-c2nnc3n2N=C(c2ccc(Br)cc2)CS3)cc1	–	·	–	–
Clc1ccc(C2=Nn3c(nnc3-c3n[nH]c4c3CCC4)SC2)cc1	–	–	–	92
Nc1ccc(N2CCCCCC2)cc1	–	–	–	37.0
COC(=O)c1cc(C(=O)OC)cc(S(=O)(=O)Nc2ccc(Cl)c(N)c2)c1	–	–	–	–
COCCn1c(SCC(=O)c2ccc(Cl)cc2)nnc1C(C)C	–	–	–	–
Cc1nc(NCc2ccco2)c2c3c(sc2n1)CCC3	–	–	–	36
Cc1cc(-c2ccccc2)c(C#N)c(N)n1	·	–	·	·
CC1=CC(C)(C)Nc2ccc(OC(=O)CN3C(=O)CCC3=O)cc21	40	·	–	–
COc1ccc(N2CCN(C(=O)CC3NC4CCCCC4NC3=O)CC2)cc1 (stereo not drawn)	–	–	–	–
CN(C)c1nc(N)nc(CSc2nc3cc(Cl)ccc3o2)n1	–	–	–	–
CC(=O)N1CCc2c(sc(NC(=O)c3ccc4c(c3)OCCO4)c2C#N)C1	–	·	–	88
c1ccc(-n2ncc3c(NCCCN4CCOCC4)ncnc32)cc1	–	–	–	–
